Assay results published in ChEMBL document CHEMBL2401717, “Synthesis and bioactive evaluation of novel hybrids of metronidazole and berberine as new type of antimicrobial agents and their transportation behavior by human serum albumin” (Bioorg Med Chem, 2013).
Converted amounts (≈) assume the structure as drawn.

Tests used:
[1] = Stability of the compound at pH 6.5 to 8.5 after 30 mins by UV spectrophotometry; format: physicochemical; settings: buffer, pH 6.5, 0.5 h
Procedure, shortened: (§1)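 Stability followed by UV spectrometry across pH 6.5–8.5 and temperatures 30–80 °C.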

[2] = Stability of the compound at 30 to 80 degC after 30 mins by UV spectrophotometry; format: physicochemical; settings: 0.5 h; procedure, shortened: as §1
[3] = Solubility of the compound in phosphate buffer at pH 7.5 after 20 hrs by UV spectrophotometry; format: physicochemical
Procedure, shortened: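 Phosphate buffer pH 7.5 added to solid; suspension sonicated 10 min, then shaken at room temperature for 20 h and centrifuged. Supernatant concentration read by UV absorbance against a regression calibration curve (278 and 340 nm).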

[4] = Octanol-water partition coefficient, log P of the compound after 24 hrs by UV-Vis spectrophotometry; format: physicochemical
[5] = tested on: Candida; test: Antifungal activity against Candida mycoderma after 24 hrs by twofold broth dilution method; format: functional
Procedure, shortened: (§2)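 MIC by NCCLS-recommended twofold broth microdilution, run in triplicate. Strains: B. subtilis ATCC6633, E. coli DH52, M. luteus ATCC4698, P. vulgaris ATCC6896, S. dysenteriae, S. aureus ATCC25923, MRSA N315, C. albicans ATCC76615, C. mycoderma. References were chloromycin, norfloxacin and berberine for bacteria, and fluconazole for fungi.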

[6] = tested on: Proteus vulgaris; test: Antibacterial activity against Proteus vulgaris after 24 hrs by twofold broth dilution method; format: functional; procedure, shortened: as §2
[7] = tested on: Candida albicans; test: Antifungal activity against Candida albicans after 24 hrs by twofold broth dilution method; format: functional; procedure, shortened: as §2
[8] = tested on: Pseudomonas aeruginosa; test: Antibacterial activity against Pseudomonas aeruginosa after 24 hrs by twofold broth dilution method; format: functional
Procedure, shortened: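 Twofold broth dilution in 96-well microplates following NCCLS guidance; MIC read as the endpoint; tests run in triplicate.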

[9] = tested on: Shigella dysenteriae; test: Antibacterial activity against Shigella dysenteriae after 24 hrs by twofold broth dilution method; format: functional; procedure, shortened: as §2
[10] = tested on: Escherichia coli; test: Antibacterial activity against Escherichia coli DH52 after 24 hrs by twofold broth dilution method; format: functional; settings: DH52, 24 h; procedure, shortened: as §2
[11] = tested on: Micrococcus luteus; test: Antibacterial activity against Micrococcus luteus ATCC 4698 after 24 hrs by twofold broth dilution method; format: functional; settings: ATCC 4698, 24 h; procedure, shortened: as §2
[12] = tested on: Bacillus subtilis; test: Antibacterial activity against Bacillus subtilis after 24 hrs by twofold broth dilution method; format: functional; procedure, shortened: as §2
[13] = tested on: Staphylococcus aureus; test: Antibacterial activity against Staphylococcus aureus ATCC 25923 after 24 hrs by twofold broth dilution method; format: functional; settings: ATCC 25923, 24 h; procedure, shortened: as §2
[14] = tested on: Staphylococcus aureus; test: Antibacterial activity against methicillin-resistant Staphylococcus aureus N315 after 24 hrs by twofold broth dilution method; format: functional; settings: N315, 24 h; procedure, shortened: as §2

| SMILES | Stability [1] | Stability [2] | solubility at 20 h [3] | logP at 24 h [4] | MIC [5] | MIC [6] | MIC [7] | MIC [8] | MIC [9] | MIC [10] | MIC [11] | MIC [12] | MIC [13] | MIC [14] |
| --- | --- | --- | --- | --- | --- | --- | --- | --- | --- | --- | --- | --- | --- | --- |
| COc1ccc2cc3[n+](cc2c1OCCN(CCn1cnc([N+](=O)[O-])c1)Cc1cccc(Cl)c1)CCc1cc2c(cc1-3)OCO2.[Cl-] | Stable | Stable | 50.8 µg/mL | 0.57 | 32 µg/mL | 64 µg/mL | 16 µg/mL | 64 µg/mL | 256 µg/mL | 32 µg/mL | 64 µg/mL | 32 µg/mL | 8 µg/mL | 32 µg/mL |
| COc1ccc2cc3[n+](cc2c1OCCN(CCn1cncc1[N+](=O)[O-])Cc1ccc(Cl)cc1)CCc1cc2c(cc1-3)OCO2.[Cl-] | Stable | Stable | 68.1 µg/mL | 0.53 | 64 µg/mL | 32 µg/mL | 32 µg/mL | 16 µg/mL | 32 µg/mL | 32 µg/mL | 64 µg/mL | 128 µg/mL | 16 µg/mL | 32 µg/mL |
| O=[N+]([O-])c1cn(CCN(CCBr)Cc2ccc(Cl)cc2)cn1 | – | – | – | – | 128 µg/mL (≈ 330 µM) | 128 µg/mL (≈ 330 µM) | 64 µg/mL (≈ 165 µM) | 256 µg/mL (≈ 660 µM) | 128 µg/mL (≈ 330 µM) | 128 µg/mL (≈ 330 µM) | 128 µg/mL (≈ 330 µM) | 64 µg/mL (≈ 165 µM) | 64 µg/mL (≈ 165 µM) | 128 µg/mL (≈ 330 µM) |
| O=[N+]([O-])c1cncn1CCN(CCBr)Cc1ccc(Cl)c(Cl)c1 | – | – | – | – | 128 µg/mL (≈ 303 µM) | 32 µg/mL (≈ 75.8 µM) | 16 µg/mL (≈ 37.9 µM) | 16 µg/mL (≈ 37.9 µM) | 8 µg/mL (≈ 19 µM) | 16 µg/mL (≈ 37.9 µM) | 128 µg/mL (≈ 303 µM) | 32 µg/mL (≈ 75.8 µM) | 32 µg/mL (≈ 75.8 µM) | 32 µg/mL (≈ 75.8 µM) |
| COc1ccc2cc3[n+](cc2c1OCCN(CCn1cncc1[N+](=O)[O-])Cc1cccc(Cl)c1)CCc1cc2c(cc1-3)OCO2.[Cl-] | Stable | Stable | 71.3 µg/mL | 0.54 | 32 µg/mL | 64 µg/mL | 32 µg/mL | 16 µg/mL | 256 µg/mL | 32 µg/mL | 32 µg/mL | 32 µg/mL | 4 µg/mL | 16 µg/mL |
| O=[N+]([O-])c1cn(CCN(CCBr)Cc2ccc(Cl)c(Cl)c2)cn1 | – | – | – | – | 64 µg/mL (≈ 152 µM) | 64 µg/mL (≈ 152 µM) | 32 µg/mL (≈ 75.8 µM) | 32 µg/mL (≈ 75.8 µM) | 16 µg/mL (≈ 37.9 µM) | 32 µg/mL (≈ 75.8 µM) | 64 µg/mL (≈ 152 µM) | 32 µg/mL (≈ 75.8 µM) | 32 µg/mL (≈ 75.8 µM) | 64 µg/mL (≈ 152 µM) |
| COc1ccc2cc3[n+](cc2c1OC)CCc1cc2c(cc1-3)OCO2.[Cl-] [BERBERINE CHLORIDE] | – | – | – | – | 128 µg/mL | 128 µg/mL | > 512 µg/mL | 256 µg/mL | 256 µg/mL | > 512 µg/mL | > 512 µg/mL | > 512 µg/mL | 512 µg/mL | 128 µg/mL |
| O=[N+]([O-])c1cncn1CCN(CCBr)Cc1cccc(Cl)c1 | – | – | – | – | 64 µg/mL (≈ 165 µM) | 256 µg/mL (≈ 660 µM) | 64 µg/mL (≈ 165 µM) | 32 µg/mL (≈ 82.5 µM) | 256 µg/mL (≈ 660 µM) | 64 µg/mL (≈ 165 µM) | 64 µg/mL (≈ 165 µM) | 64 µg/mL (≈ 165 µM) | 16 µg/mL (≈ 41.3 µM) | 64 µg/mL (≈ 165 µM) |
| O=[N+]([O-])c1cn(CCN(CCBr)Cc2ccccc2Cl)cn1 | – | – | – | – | 128 µg/mL (≈ 330 µM) | 64 µg/mL (≈ 165 µM) | 16 µg/mL (≈ 41.3 µM) | 32 µg/mL (≈ 82.5 µM) | 32 µg/mL (≈ 82.5 µM) | 32 µg/mL (≈ 82.5 µM) | 64 µg/mL (≈ 165 µM) | 32 µg/mL (≈ 82.5 µM) | 16 µg/mL (≈ 41.3 µM) | 64 µg/mL (≈ 165 µM) |
| COc1ccc2cc3[n+](cc2c1OCCN(CCn1c([N+](=O)[O-])cnc1C)Cc1ccc(F)cc1F)CCc1cc2c(cc1-3)OCO2.[Cl-] | Stable | Stable | 60.6 µg/mL | -0.34 | 128 µg/mL | 64 µg/mL | 64 µg/mL | 128 µg/mL | 256 µg/mL | 128 µg/mL | 128 µg/mL | 64 µg/mL | 16 µg/mL | 16 µg/mL |
